# Screens (PubChem)
# INS promoter inh: inhibitors of insulin promoter-driven GFP, primary screen, imaging, TRM-6 cells (human fetal islet line), eGFP reporter, cell count | reporter expression induced with tamoxifen | inhibition, % at 2 µM | hit rate 0.9% among 130,000 | AID 1273, 2008;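 active means inhibition above the mean plus 3 SD, with well images judged a real hit on visual review, cut at about 60% in these data, passing the limit was not always enough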
# Autophagy mod: autophagy modulators in MEF cells, primary screen, imaging, high-content, MEF GFP-LC3 | hit rate 0.98% among 190,000 | calls only at 10 µM (by protocol) | MEF GFP-LC3 puncta imaging; test concentration mostly 10 µM;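 active means percentage of spot-positive cells more than 3 SD above its plate mean, without a fluorescence outlier flag or 80% toxicity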;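 further: spot-positive cell cutoff set from DMSO-treated cells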
# Insulin prom up: insulin promoter activators in MIN6 cells, imaging, high-content screening, mouse beta cells; MIN6 insulin promoter-GFP reporter; active compounds read high; z-score at 5 µM; hit rate 0.3% among 190,000;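 active means z-score above 3 at 5 µM with at least 500 cells counted in the well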
# PERK inhibitor: block of dimerizer-induced PERK translation repression, primary screen, PERK inhibitor project, CHO PERK-DD cells, SEAP luminescence, HTS; CHO PERK-DD fusion, SEAP luminescence translation reporter; inhibition, % at 5.6 µM; hit rate 0.17% among 220,000;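 active means inhibition above the mean inhibition of all tested compounds plus 3 SD, set separately per screening campaign, cut at about 2.9% in these data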;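 further: PERK kinase domain activated by AP20187 dimerizer at 100 nM; 0% = DMSO with dimerizer and 100% = rapamycin at 8.4 µM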
# Target sequence (Q9NZJ5 whole entry, looked up, the tested form may be a part): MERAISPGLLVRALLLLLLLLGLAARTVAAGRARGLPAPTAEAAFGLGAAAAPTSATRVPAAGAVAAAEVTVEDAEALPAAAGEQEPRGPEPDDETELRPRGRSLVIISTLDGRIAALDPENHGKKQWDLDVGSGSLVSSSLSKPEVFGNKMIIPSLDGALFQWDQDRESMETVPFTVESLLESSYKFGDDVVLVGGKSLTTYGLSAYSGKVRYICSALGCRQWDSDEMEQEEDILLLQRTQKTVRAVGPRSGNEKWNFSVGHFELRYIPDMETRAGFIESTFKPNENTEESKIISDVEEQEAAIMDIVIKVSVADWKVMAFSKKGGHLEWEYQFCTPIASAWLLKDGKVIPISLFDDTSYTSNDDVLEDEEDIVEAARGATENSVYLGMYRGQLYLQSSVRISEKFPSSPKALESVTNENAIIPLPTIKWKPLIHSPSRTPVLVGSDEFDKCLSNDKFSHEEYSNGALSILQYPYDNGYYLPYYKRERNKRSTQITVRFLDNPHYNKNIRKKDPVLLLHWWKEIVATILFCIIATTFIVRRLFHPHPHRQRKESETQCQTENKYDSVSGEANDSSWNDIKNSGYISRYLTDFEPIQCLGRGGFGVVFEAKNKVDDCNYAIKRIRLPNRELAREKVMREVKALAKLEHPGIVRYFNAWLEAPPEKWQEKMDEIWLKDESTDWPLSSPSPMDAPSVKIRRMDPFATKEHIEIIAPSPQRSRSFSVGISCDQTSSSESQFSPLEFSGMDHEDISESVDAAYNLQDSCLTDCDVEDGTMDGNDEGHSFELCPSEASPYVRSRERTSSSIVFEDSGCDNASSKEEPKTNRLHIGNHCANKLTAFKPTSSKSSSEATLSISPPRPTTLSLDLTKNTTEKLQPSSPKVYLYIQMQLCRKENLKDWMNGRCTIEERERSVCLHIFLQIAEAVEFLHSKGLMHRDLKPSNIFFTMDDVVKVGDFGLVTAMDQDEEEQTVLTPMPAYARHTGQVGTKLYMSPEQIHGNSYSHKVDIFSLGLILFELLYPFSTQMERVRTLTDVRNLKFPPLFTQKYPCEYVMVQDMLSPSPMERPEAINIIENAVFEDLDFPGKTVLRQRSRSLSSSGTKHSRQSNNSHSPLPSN
# Dynein cargo inh: inhibitors of GR-EGFP nuclear translocation, primary screen, dynein cargo transport inhibitor project, imaging, high-content, 3617.4 mouse cells; test concentration mostly 20 µM; stimulated with dexamethasone, 1 µM; active compounds read low; hit rate 0.47% among 220,000; z-score, hits read low;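 active means plate z-score of nuclear minus cytoplasmic receptor signal below a set negative limit, without overly bright fluorescence or cell loss, cut at about -3.5 in these data, passing the limit was not always enough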;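 further: z-score of nuclear minus cytoplasmic ring GR-EGFP intensity difference per well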
#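 Buffer or medium: Induction medium lacking tetracycline, stripped serum | Also added: Dexamethasone agonist, 1.0 µM final, for 30 min | Timing: 48 h induction, 1 h compound, 30 min dex at 37 °C | Detection: Formaldehyde fixation, Hoechst nuclear stain, 10x automated fluorescence imaging | Measure: Nuclear versus cytoplasmic GR-EGFP signal, averaged per well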
# Starred values were filed as active, the others as inactive; i = inactive; ? = inconclusive; . = no result shown; + = active, no number. Sampled rows, rich in hits. Any-hit rate of the full collection: about 2.1%.
SMILES,INS promoter inh,Autophagy mod,Insulin prom up,PERK inhibitor,Dynein cargo inh
CCCCC(CCCC)=N/N=C/c1c(O)n(CC)c2cc(C3=NNC(=O)CC3)ccc12,36.8,+,.,1.2,0.174
Cc1ccc(NCc2ccc(O)c3ncccc23)cc1C,78.6*,i,0.09,0.2,-0.575
C(=C\c1ccccn1)/c1ccccn1,.,.,0.22,2.4,0.841
COc1ccc(S(=O)(=O)NCC2CCC(C(=O)NCC(OC)OC)CC2)cc1 (stereo not given),.,i,-0.81,3.2*,0.443
CN(/N=C/c1cccnc1)c1cnc2ccccc2n1,77.8*,i,-1.7,-0.2,-0.336
CS(=O)(=O)ON=C1CCN(S(=O)(=O)c2ccccc2)CC1,.,i,3.51*,0.9,-0.178
CC(C)(C)C1C/C(=C/c2ccccn2)C(=O)/C(=C/c2ccccn2)C1 (stereo not given),i,i,?,0.3,-4.88*
S=c1nc(-c2ccc(Br)cc2)[nH]c2ccccc12,.,.,-0.79,3.0*,0.55
COc1ccc(NC(=O)/C(Cl)=C(/Cl)S(=O)Cc2ccc(Cl)cc2)cn1 (stereo not given),-387.8,i,-0.63,0.5,-5.44*
O=C(N/N=C/c1cccc(O)c1)NC1CCCCC1,.,i,-1.78,0.0,-0.235
COc1ccc(-c2cc(-c3ccccc3)c(C#N)c(S(C)=O)n2)cc1 (stereo not given),.,+,-3.49,0.4,-1.62
COc1ccc2c(C)nc(Nc3nc(C)cc(=O)[nH]3)nc2c1,25.0,+,.,0.1,-0.114
CCOc1ccccc1NC(=O)CNS(=O)(=O)c1ccc2nc(C)sc2c1,-42.9,i,-0.54,0.1,-0.434
O=C(/C=C/c1ccccc1Cl)c1ccc(O)cc1,.,.,-0.02,2.1,-1.11
COc1cccc(CNC23CC4CC(CC(C4)C2)C3)c1OCc1ccccc1,.,+,-1.57,-0.8,0.506
Cc1ccc(Nc2c(-c3ccccc3)nc3cnccn23)cc1,.,i,-0.75,-0.3,-0.681
CSc1nc(Sc2ccc(Cl)cc2)c2ccccc2n1,6.5,i,-0.56,2.9*,-0.233
CCn1c(=O)cc(SCC(=O)Nc2ccc(C)cn2)c2ccccc21,.,+,0.34,2.8,-0.305
O=C(O)COc1c(Cl)cc(/C=C2/NC(=O)NC2=O)cc1Br,-20.0,i,-0.1,0.8,-0.825
CCOC(=O)c1ccc(N2C(=O)CC(SCC(N)C(=O)OCC)C2=O)cc1 (stereo not given),3.7,i,0.69,-0.2,0.736
COc1cc(NS(=O)(=O)c2ccc(C)cc2)c2ncccc2c1,.,i,?,-1.3,-0.472
O=C(CC1Sc2ccccc2NC1=O)NCc1ccccc1 (stereo not given),.,.,-2.61,-0.1,-1.09
Cc1cc(C)n(-c2ccc(C(=O)OCC(=O)c3ccc(Br)s3)cc2)n1,0.0,i,0.01,1.6,-0.343
COc1cc2c(O)c3c(c(-c4ccc5c(c4)OCO5)c2cc1OC)C(=O)OC3,-127.3,+,-2.37,-0.6,2
CC(Sc1n[nH]c(N)n1)C(=O)C12CC3CC(CC(C3)C1)C2 (stereo not given),-14.3,i,0.25,0.0,1.42
SMILES,INS promoter inh,Autophagy mod,Insulin prom up,PERK inhibitor,Dynein cargo inh
C/C(=N\NC1=NCCN1)c1ccc(N)c([N+](=O)[O-])c1,.,.,0.57,0.7,2.01
COc1ccc(S(=O)(=O)Nc2cc3c(C(C)=O)c(C)oc3c3ccccc23)cc1,-154.2,+,.,-1.5,0.489
CCCCCCCCNc1nc(Cl)nc(NCCN2CCOCC2)n1,.,+,-0.43,-0.3,0.0632
O=C(O)C12CC3CC(C1)CC(n1cnc(Cl)n1)(C3)C2,100.0*,i,.,0.5,-0.681
N#Cc1ccc(CSc2nnc(Cc3cccs3)n2Cc2ccco2)cc1,-120.7,+,.,-0.9,0.369
CC(=O)N1N=C(N)SC1(C)C,11.6,i,-0.11,1.1,-0.284
S=C(NC1CCCCCC1)NC1CCCC1,.,+,0.16,-0.8,-0.821
COc1ccc(Cl)cc1NC(=O)C1CSC(c2ccncc2)=N1 (stereo not given),45.0,i,-1.31,-0.4,1.6
CCN(CC)C(=O)CSc1nnc2nnc3cc(OC)ccc3n12,.,.,-0.05,1.2,-1.22
COC(=O)C1CCN(c2ccc(Cl)nn2)CC1,.,i,0.57,-0.1,-0.469
Oc1c(C=C2N=c3ccccc3=N2)sc(=S)n1-c1ccccc1,.,i,-0.2,1.7,0.318
O=C(Nc1cc(C(F)(F)F)cc(C(F)(F)F)c1)c1ccc(Cn2cc(C(F)(F)F)ccc2=O)cc1,3.6,i,.,0.9,-0.402
Cn1c(Cn2nnc3ccccc32)nnc1SCC(=O)Nc1nccs1,.,+,.,0.0,-0.0203
Cc1c(NC(=O)CCCCCN2C(=O)C3C4C=CC(C4)C3C2=O)c(=O)n(-c2ccccc2)n1C (stereo not given),.,i,-0.14,-0.1,1.31
Cc1ccc(NC(=S)NCc2ccco2)c(C)c1,.,.,-0.23,0.9,0.76
O=C(c1ccco1)[C@@H]1[C@@H]2C(=O)N(c3ccc(F)cc3)C(=O)[C@@H]2C2c3ccccc3C=CN21 (stereo not given in full),-7.1,i,-0.48,3.0*,1.71
COC(=O)c1cc(=O)n(Cc2ccco2)c(=Nc2ccc(F)cc2)s1,.,i,0.23,0.6,-4.64*
CC(SC#N)C(=O)C12CC3CC(CC(C3)C1)C2 (stereo not given),47.1,i,0.05,0.6,-6.76*
Cc1nn(C)cc1CNC(=O)c1cnn2c1NC(c1ccc(Br)cc1)CC2C(F)(F)F (stereo not given),19.2,i,0.09,-0.2,-0.854
CCCc1cnc(N2CCN(S(C)(=O)=O)CC2)nc1,.,.,-1.8,0.2,-0.662
COc1ccc(-c2noc(-c3ccoc3C)n2)cc1,.,i,-0.17,-0.1,0.302
c1ccc(-n2ncc3c(N4CCCCC4)ncnc32)cc1,.,i,1.87,-0.1,2.34
CCN1/C(=C\c2ccc3cc(C)ccc3[n+]2CC)Sc2cc(C)c(C)cc21,-412.8,+,?,-0.3,-1.24
CCNC(=S)NNC(=O)C1CCCCC1,.,i,0.96,2.9*,0.3
O=C(O)c1ccc(CNC(=O)c2ccc(C(F)(F)F)cc2)cc1,72.7*,i,-1.23,-0.2,0.163
N#C/C(=C\c1ccc(OC(=O)c2cccs2)cc1)c1nc2ccccc2[nH]1,33.3,i,-0.39,-0.2,0.688
Cn1nc(-c2ccc(Cl)cc2)c2cc(C(=O)NCCCN3CCCC3)sc21,.,+,-0.32,-1.2,0.478
CCCCOc1ccc([N+](=O)[O-])cc1C(=O)O,.,i,0.18,0.0,0.817
